# Results taken from publication PMC4263960 (Pediatric blood & cancer, 2013).
# Key:
# [1] = test system: BT-39 glioblastoma xenograft; assay: PPTP in vivo xenograft testing, BT-39; parameters: species or system mice
# NB-EBc1 cell line = assay: DIMSCAN in vitro cytotoxicity testing, NB-EBc1; format: cell-based
# In short: (§1)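 Test compound incubated with cells of a 24-line pediatric cancer panel for 96 h at 0.1 nM to 1 μM, then assessed by DIMSCAN. Relative IC50 (rIC50) derived per line. Panel comparison value is the panel rIC50 divided by the rIC50 of each cell line.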
# [2] = test system: OS-33 osteosarcoma xenograft; assay: PPTP in vivo xenograft testing, OS-33; parameters: species or system mice
# [3] = test system: OS-9 osteosarcoma xenograft; assay: PPTP in vivo xenograft testing, OS-9; parameters: species or system mice
# CHLA-136 cell line = assay: DIMSCAN in vitro cytotoxicity testing, CHLA-136; format: cell-based
# In short: as §1
# CHLA-266 cell line = assay: DIMSCAN in vitro cytotoxicity testing, CHLA-266; format: cell-based
# In short: as §1
# CHLA258 Ewing xenograft = assay: PPTP in vivo xenograft testing, CHLA258; parameters: species or system mice
# KT-10 Wilms xenograft = assay: PPTP in vivo xenograft testing, KT-10; parameters: species or system mice
# [4] = intravenous dose of 2 mg/kg; different mouse strain; cited from earlier work
# [5] = test system: D645 glioblastoma xenograft; assay: PPTP in vivo xenograft testing, D645; parameters: species or system mice
# NB-1643 cell line = assay: DIMSCAN in vitro cytotoxicity testing, NB-1643; format: cell-based
# In short: as §1
# [6] = test system: ALL-17 ALL B-precursor xenograft; assay: PPTP in vivo xenograft testing, ALL-17; parameters: species or system mice
# CHLA-90 cell line = assay: DIMSCAN in vitro cytotoxicity testing, CHLA-90; format: cell-based
# In short: as §1
# [7] = 1 mg/kg IP Q4Dx3 repeated at Day 21
smiles,measurement,setting,value
C=C1C[C@@H]2CC[C@@]34C[C@H]5O[C@H]6[C@@H](O3)[C@H]3O[C@H](CC[C@@H]3O[C@H]6[C@H]5O4)CC(=O)C[C@@H]3[C@@H](OC)[C@@H](C[C@H](O)CN)O[C@H]3C[C@H]3O[C@@H](CC[C@@H]1O2)C[C@@H](C)C3=C [Eribulin],T/C volume activity,[1]; 1 mg/kg IP,Low (Low activity = T/C >0.45)
same,EFS T/C,[1]; [7],>3.6
same,Median final RTV (CD45%),[1]; [7],0.5
same,Tumor volume T/C,"[1]; 1 mg/kg IP, Day 21 or earlier",1.00
same,IC50,"NB-EBc1 cell line; 96 h, read-out: rIC50",14.8 nM
same,Panel rIC50/Line rIC50,NB-EBc1 cell line; NB-EBc1,0.02
same,Relative in/out%,NB-EBc1 cell line; NB-EBc1,−92%
same,Ymin % (observed),NB-EBc1 cell line; NB-EBc1,1.76%
same,EFS activity,[2]; 1 mg/kg IP,"High (High activity requires: (a) an EFS T/C >2; (b) a significant difference in EFS distributions, and (c) a net reduction in median tumor volume for animals in the treated group at the end of treatment as compared to at treatment initiation)"
same,Response activity,[2]; 1 mg/kg IP,High (A high level of activity is indicated by a score of 6 or more)
same,T/C volume activity,[2]; 1 mg/kg IP,Int (Intermediate activity = T/C ≤0.45 but >0.15)
same,EFS T/C,[2]; [7],>2.7
same,Median final RTV (CD45%),[2]; [7],0.2
same,Tumor volume T/C,"[2]; 1 mg/kg IP, Day 21 or earlier",0.24
same,EFS activity,[3]; 1 mg/kg IP,Low (Low activity = EFS T/C <2)
same,Response activity,[3]; 1 mg/kg IP,Low (low activity by a score of <2)
same,T/C volume activity,[3]; 1 mg/kg IP,Low (Low activity = T/C >0.45)
same,EFS T/C,[3]; [7],1.4
same,Median final RTV (CD45%),[3]; [7],>4
same,Time to event,[3]; [7],26.3
same,Tumor volume T/C,"[3]; 1 mg/kg IP, Day 21 or earlier",0.61
same,IC50,"CHLA-136 cell line; 96 h, read-out: rIC50",2.37 nM
same,Panel rIC50/Line rIC50,CHLA-136 cell line; CHLA-136,0.11
same,Relative in/out%,CHLA-136 cell line; CHLA-136,−65%
same,Ymin % (observed),CHLA-136 cell line; CHLA-136,9.96%
same,Panel rIC50/Line rIC50,CHLA-266 cell line; CHLA-266,0.71
same,Relative in/out%,CHLA-266 cell line; CHLA-266,−79%
same,Ymin % (observed),CHLA-266 cell line; CHLA-266,5.54%
same,IC50,"CHLA-266 cell line; Homo sapiens, CHLA-266, 96 h, read-out: rIC50",0.38 nM
same,EFS activity,CHLA258 Ewing xenograft; 1 mg/kg IP,"High (High activity requires: (a) an EFS T/C >2; (b) a significant difference in EFS distributions, and (c) a net reduction in median tumor volume for animals in the treated group at the end of treatment as compared to at treatment initiation)"
same,Response activity,CHLA258 Ewing xenograft; 1 mg/kg IP,High (A high level of activity is indicated by a score of 6 or more)
same,T/C volume activity,CHLA258 Ewing xenograft; 1 mg/kg IP,High (High activity = T/C ≤0.15)
same,EFS T/C,CHLA258 Ewing xenograft; [7],>4.2
same,Median final RTV (CD45%),CHLA258 Ewing xenograft; [7],0.0
same,Tumor volume T/C,"CHLA258 Ewing xenograft; 1 mg/kg IP, Day 21 or earlier",0.01
same,EFS activity,KT-10 Wilms xenograft; 1 mg/kg IP,"High (High activity requires: (a) an EFS T/C >2; (b) a significant difference in EFS distributions, and (c) a net reduction in median tumor volume for animals in the treated group at the end of treatment as compared to at treatment initiation)"
same,Response activity,KT-10 Wilms xenograft; 1 mg/kg IP,High (A high level of activity is indicated by a score of 6 or more)
same,T/C volume activity,KT-10 Wilms xenograft; 1 mg/kg IP,High (High activity = T/C ≤0.15)
same,EFS T/C,KT-10 Wilms xenograft; [7],>3.7
same,Median final RTV (CD45%),KT-10 Wilms xenograft; [7],0.0
same,Tumor volume T/C,"KT-10 Wilms xenograft; 1 mg/kg IP, Day 21 or earlier",0.01
same,AUC,[4],"1,132 ng hour/ml"
same,EFS activity,[5]; 1 mg/kg IP,"Int (Intermediate activity = criteria (a) and (b) above, but not having a net reduction in median tumor volume for treated animals at the end of the study)"
same,Response activity,[5]; 1 mg/kg IP,High (A high level of activity is indicated by a score of 6 or more)
same,T/C volume activity,[5]; 1 mg/kg IP,High (High activity = T/C ≤0.15)
same,EFS T/C,[5]; [7],>7.1
same,Median final RTV (CD45%),[5]; [7],3.8
same,Tumor volume T/C,"[5]; 1 mg/kg IP, Day 21 or earlier",0.07
same,Panel rIC50/Line rIC50,NB-1643 cell line; NB-1643,0.57
same,Relative in/out%,NB-1643 cell line; NB-1643,−97%
same,Ymin % (observed),NB-1643 cell line; NB-1643,0.53%
same,IC50,"NB-1643 cell line; NB-1643, 96 h, read-out: rIC50",0.47 nM
same,EFS activity,[6]; 1.5 mg/kg IP,"High (High activity requires: (a) an EFS T/C >2; (b) a significant difference in EFS distributions, and (c) a net reduction in median tumor volume for animals in the treated group at the end of treatment as compared to at treatment initiation)"
same,Response activity,[6]; 1.5 mg/kg IP,High (A high level of activity is indicated by a score of 6 or more)
same,EFS T/C,[6]; 1.5 mg/kg IP Q4Dx3 repeated at Day 21,>5.3
same,Median final RTV (CD45%),"[6]; CD45%, 1.5 mg/kg IP",0.0%
same,IC50,"CHLA-90 cell line; 96 h, read-out: rIC50",1.77 nM
same,Panel rIC50/Line rIC50,CHLA-90 cell line; CHLA-90,0.15
same,Relative in/out%,CHLA-90 cell line; CHLA-90,−67%
same,Ymin % (observed),CHLA-90 cell line; CHLA-90,9.26%
